Test results from ChEMBL document CHEMBL4689842, “EUbOPEN Chemogenomics Library wave 1” (2021).

Experiments:
Fibroblast = assay: Incucyte cell viability with human fibroblast; assay type: toxicity, cell-based; conditions: 10 µM, compound concentration 10 uM; note: filed as whole numbers so only -1 and 0 and 1 occur
HEK-293T = assay: Multiplex assay against HEK293T; assay type: toxicity, cell-based; conditions: human;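 for Population Tubulin-Different-Phenotype (%): share of the cells with healthy nuclei that show this phenotype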
Outline: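 Four dyes were applied at seeding to live cells: Hoechst33342, BioTracker Green Microtubule Cytoskeleton Dye, MitoTracker Red and Annexin V Alexa Fluor 680. Imaging after compound addition used a CQ1 microscope at 37°C and 5% CO2. CellPathfinder machine-learning gating then sorted cells into Hoechst high-intensity objects or normal cells, normal cells into healthy, pyknosed or fragmented nuclei, and pyknosed cells into mitotic or apoptotic, with tubulin, mitochondrial-mass and membrane-permeability phenotypes given as per cents of healthy-nucleus cells.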

[1] = 12 h, 1 µM, compound concentration 1 uM, replicate 1
[2] = 12 h, 1 µM, compound concentration 1 uM, replicate 2
[3] = 12 h, 10 µM, compound concentration 10 uM, replicate 1
[4] = 12 h, 10 µM, compound concentration 10 uM, replicate 2
[5] = 24 h, 1 µM, compound concentration 1 uM, replicate 1
[6] = 24 h, 1 µM, compound concentration 1 uM, replicate 2
[7] = 24 h, 10 µM, compound concentration 10 uM, replicate 1
[8] = 24 h, 10 µM, compound concentration 10 uM, replicate 2

With Cc1c(Nc2ccc(S(=O)(=O)N3CCN(C)CC3)cc2F)nc2ccc(Nc3cnn(C4CC4)c3)cn2c1=O the “Growth Rate” value (Fibroblast; 0 h, replicate number 2, timepoint 0 hours) was 0, the “Growth Rate” value (Fibroblast; 6 h, replicate number 1, timepoint 6 hours) was 0 and the “Growth Rate” value (Fibroblast; 12 h, replicate number 1, timepoint 12 hours) was 0. The “Growth Rate” value (Fibroblast; 18 h, replicate number 1, timepoint 18 hours) was 0, the “Growth Rate” value (Fibroblast; 24 h, replicate number 1, timepoint 24 hours) was 0 and the “Growth Rate” value (Fibroblast; 24 h, replicate number 2, timepoint 24 hours) was 1. For the same molecule, the “Population Apoptotic (%)” value (HEK-293T; [1]) was 17%, the “Population Fragmented Nuclei (%)” value (HEK-293T; [1]) was 13% and the “Population Healthy Nuclei (%)” value (HEK-293T; [1]) was 52%. The “Population Hoechst High Intensity Objects (%)” value (HEK-293T; [1]) was 16%, the “Population Membrane Permeable-Phenotype (%)” value (HEK-293T; [1]) was 15% and the “Population Mitochondria Different-Phenotype (%)” value (HEK-293T; [1]) was 11%. The “Population Mitotic Cells (%)” value (HEK-293T; [1]) was 82%, the “Population Normal (%)” value (HEK-293T; [1]) was 83% and the “Population Pyknosed Nuclei (%)” value (HEK-293T; [1]) was 33%. For the same molecule, the “Population Tubulin-Different-Phenotype (%)” value (HEK-293T; [1]) was 47%, the “Total Cell Count” value (HEK-293T; [1]) was 566 and the “Population Apoptotic (%)” value (HEK-293T; [2]) was 11%. For the same molecule, the “Population Fragmented Nuclei (%)” value (HEK-293T; [2]) was 3%, the “Population Healthy Nuclei (%)” value (HEK-293T; [2]) was 83% and the “Population Hoechst High Intensity Objects (%)” value (HEK-293T; [2]) was 3%. For the same molecule, the “Population Membrane Permeable-Phenotype (%)” value (HEK-293T; [2]) was 14%, the “Population Mitochondria Different-Phenotype (%)” value (HEK-293T; [2]) was 29% and the “Population Mitotic Cells (%)” value (HEK-293T; [2]) was 88%. The “Population Normal (%)” value (HEK-293T; [2]) was 96%, the “Population Pyknosed Nuclei (%)” value (HEK-293T; [2]) was 12% and the “Population Tubulin-Different-Phenotype (%)” value (HEK-293T; [2]) was 73%. For the same molecule, the “Total Cell Count” value (HEK-293T; [2]) was 888, the “Population Apoptotic (%)” value (HEK-293T; [3]) was 17% and the “Population Fragmented Nuclei (%)” value (HEK-293T; [3]) was 11%. For the same molecule, the “Population Healthy Nuclei (%)” value (HEK-293T; [3]) was 73%, the “Population Hoechst High Intensity Objects (%)” value (HEK-293T; [3]) was 8% and the “Population Membrane Permeable-Phenotype (%)” value (HEK-293T; [3]) was 4%. For the same molecule, the “Population Mitochondria Different-Phenotype (%)” value (HEK-293T; [3]) was 4%, the “Population Mitotic Cells (%)” value (HEK-293T; [3]) was 82% and the “Population Normal (%)” value (HEK-293T; [3]) was 91%. The “Population Pyknosed Nuclei (%)” value (HEK-293T; [3]) was 15%, the “Population Tubulin-Different-Phenotype (%)” value (HEK-293T; [3]) was 4% and the “Total Cell Count” value (HEK-293T; [3]) was 791. The “Population Apoptotic (%)” value (HEK-293T; [4]) was 4%, the “Population Fragmented Nuclei (%)” value (HEK-293T; [4]) was 6% and the “Population Healthy Nuclei (%)” value (HEK-293T; [4]) was 89%. For the same molecule, the “Population Hoechst High Intensity Objects (%)” value (HEK-293T; [4]) was 2%, the “Population Membrane Permeable-Phenotype (%)” value (HEK-293T; [4]) was 2% and the “Population Mitochondria Different-Phenotype (%)” value (HEK-293T; [4]) was 10%. The “Population Mitotic Cells (%)” value (HEK-293T; [4]) was 95%, the “Population Normal (%)” value (HEK-293T; [4]) was 97% and the “Population Pyknosed Nuclei (%)” value (HEK-293T; [4]) was 4%. The “Population Tubulin-Different-Phenotype (%)” value (HEK-293T; [4]) was 7%, the “Total Cell Count” value (HEK-293T; [4]) was 1683 and the “Population Apoptotic (%)” value (HEK-293T; [5]) was 27%. The “Population Fragmented Nuclei (%)” value (HEK-293T; [5]) was 16%, the “Population Healthy Nuclei (%)” value (HEK-293T; [5]) was 60% and the “Population Hoechst High Intensity Objects (%)” value (HEK-293T; [5]) was 11%. For the same molecule, the “Population Membrane Permeable-Phenotype (%)” value (HEK-293T; [5]) was 21%, the “Population Mitochondria Different-Phenotype (%)” value (HEK-293T; [5]) was 9% and the “Population Mitotic Cells (%)” value (HEK-293T; [5]) was 72%. The “Population Normal (%)” value (HEK-293T; [5]) was 88%, the “Population Pyknosed Nuclei (%)” value (HEK-293T; [5]) was 23% and the “Population Tubulin-Different-Phenotype (%)” value (HEK-293T; [5]) was 65%. The “Total Cell Count” value (HEK-293T; [5]) was 536, the “Population Apoptotic (%)” value (HEK-293T; [6]) was 12% and the “Population Fragmented Nuclei (%)” value (HEK-293T; [6]) was 6%. The “Population Healthy Nuclei (%)” value (HEK-293T; [6]) was 85%, the “Population Hoechst High Intensity Objects (%)” value (HEK-293T; [6]) was 5% and the “Population Mitochondria Different-Phenotype (%)” value (HEK-293T; [6]) was 16%. The “Population Mitotic Cells (%)” value (HEK-293T; [6]) was 87%, the “Population Normal (%)” value (HEK-293T; [6]) was 94% and the “Population Pyknosed Nuclei (%)” value (HEK-293T; [6]) was 7%. The “Population Tubulin-Different-Phenotype (%)” value (HEK-293T; [6]) was 83%, the “Total Cell Count” value (HEK-293T; [6]) was 1100 and the “Population Apoptotic (%)” value (HEK-293T; [7]) was 16%. For the same molecule, the “Population Fragmented Nuclei (%)” value (HEK-293T; [7]) was 8%, the “Population Healthy Nuclei (%)” value (HEK-293T; [7]) was 85% and the “Population Hoechst High Intensity Objects (%)” value (HEK-293T; [7]) was 4%. For the same molecule, the “Population Membrane Permeable-Phenotype (%)” value (HEK-293T; [7]) was 9%, the “Population Mitochondria Different-Phenotype (%)” value (HEK-293T; [7]) was 3% and the “Population Mitotic Cells (%)” value (HEK-293T; [7]) was 83%. The “Population Normal (%)” value (HEK-293T; [7]) was 95%, the “Population Pyknosed Nuclei (%)” value (HEK-293T; [7]) was 6% and the “Population Tubulin-Different-Phenotype (%)” value (HEK-293T; [7]) was 8%. The “Total Cell Count” value (HEK-293T; [7]) was 922, the “Population Apoptotic (%)” value (HEK-293T; [8]) was 0% and the “Population Fragmented Nuclei (%)” value (HEK-293T; [8]) was 18%. For the same molecule, the “Population Healthy Nuclei (%)” value (HEK-293T; [8]) was 79%, the “Population Hoechst High Intensity Objects (%)” value (HEK-293T; [8]) was 3% and the “Population Membrane Permeable-Phenotype (%)” value (HEK-293T; [8]) was 7%. The “Population Mitochondria Different-Phenotype (%)” value (HEK-293T; [8]) was 2%, the “Population Mitotic Cells (%)” value (HEK-293T; [8]) was 100% and the “Population Normal (%)” value (HEK-293T; [8]) was 96%. For the same molecule, the “Population Pyknosed Nuclei (%)” value (HEK-293T; [8]) was 2%, the “Population Tubulin-Different-Phenotype (%)” value (HEK-293T; [8]) was 10% and the “Total Cell Count” value (HEK-293T; [8]) was 2721.
